Measurements published in ChEMBL document CHEMBL3399971.

What was measured:
[1] = molecular target: Metabotropic glutamate receptor 5 (Mus musculus, UniProt Q3UVX5); assay: Positive allosteric modulator activity at mGluR5 in mouse BV2 cells assessed as inhibition of nitric oxide production pre-treated 1 hr before lipopolysaccharide stimulation and measured 24 hrs post lipopolysaccharide stimulation by Griess reagent assay; assay type: cell-based, BV-2
Method in brief: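 BV2 microglia grown in DMEM plus 10% FBS at 37°C, 5% CO2. Pretreated 1 h with compound in 0.02% DMSO (final), then stimulated with LPS 50 ng/ml for 24 h. Read-out is supernatant nitrite by Griess reagent as a proxy for NO. IC50 is the mean of three independent experiments.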

[2] = Cytotoxicity against mouse BV2 cells by CytoTox96 non-radioactive cytotoxicity assay; assay type: cell-based, BV-2; conditions: for MNTC: BV2 cells, read-out: MNCC
Method in brief: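 BV2 murine microglia in DMEM with 10% FBS, 37°C, 5% CO2. Compounds in 0.02% DMSO (final) added 1 h before LPS (50 ng/ml), 24 h co-incubation. Viability by CytoTox96 non-radioactive kit. Value is the highest concentration without obvious cytotoxicity.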

[3] = Selectivity index, ratio of MNCC against mouse BV2 cells to IC50 for mGluR5 in mouse BV2 cells; assay type: functional, BV-2

Sequence of Metabotropic glutamate receptor 5 (Q3UVX5 whole entry): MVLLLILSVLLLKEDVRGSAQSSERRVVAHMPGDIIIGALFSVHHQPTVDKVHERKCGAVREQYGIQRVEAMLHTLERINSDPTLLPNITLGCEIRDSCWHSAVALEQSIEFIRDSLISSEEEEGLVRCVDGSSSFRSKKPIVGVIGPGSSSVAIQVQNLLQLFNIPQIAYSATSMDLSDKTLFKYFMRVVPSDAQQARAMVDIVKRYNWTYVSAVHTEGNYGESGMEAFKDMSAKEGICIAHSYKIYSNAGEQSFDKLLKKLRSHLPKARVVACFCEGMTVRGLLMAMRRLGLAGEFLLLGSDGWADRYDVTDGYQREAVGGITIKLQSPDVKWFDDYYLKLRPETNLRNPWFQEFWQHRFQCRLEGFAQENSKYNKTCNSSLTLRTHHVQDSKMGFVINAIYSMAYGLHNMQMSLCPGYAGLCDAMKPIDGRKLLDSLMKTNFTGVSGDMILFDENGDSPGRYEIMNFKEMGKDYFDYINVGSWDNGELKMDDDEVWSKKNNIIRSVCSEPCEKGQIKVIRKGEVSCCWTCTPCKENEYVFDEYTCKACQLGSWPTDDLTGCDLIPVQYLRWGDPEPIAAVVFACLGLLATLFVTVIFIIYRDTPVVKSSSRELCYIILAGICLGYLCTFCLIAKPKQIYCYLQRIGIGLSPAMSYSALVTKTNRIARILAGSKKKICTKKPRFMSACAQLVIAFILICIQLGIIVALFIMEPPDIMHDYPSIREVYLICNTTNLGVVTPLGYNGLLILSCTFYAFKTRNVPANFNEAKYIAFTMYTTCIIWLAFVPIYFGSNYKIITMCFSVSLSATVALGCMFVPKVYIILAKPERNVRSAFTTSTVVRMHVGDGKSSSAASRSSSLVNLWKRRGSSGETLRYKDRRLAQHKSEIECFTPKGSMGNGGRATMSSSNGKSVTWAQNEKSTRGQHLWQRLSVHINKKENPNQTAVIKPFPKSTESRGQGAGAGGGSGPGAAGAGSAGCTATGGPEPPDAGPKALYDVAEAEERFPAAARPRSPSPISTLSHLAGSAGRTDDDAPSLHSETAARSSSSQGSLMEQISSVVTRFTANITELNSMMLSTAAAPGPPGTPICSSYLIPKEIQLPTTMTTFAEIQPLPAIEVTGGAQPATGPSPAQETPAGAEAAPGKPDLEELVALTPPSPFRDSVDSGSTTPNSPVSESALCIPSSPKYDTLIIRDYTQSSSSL

## O=C(Nc1nc2ccccc2[nH]1)c1cccc(C(F)(F)F)c1
[1]; read-out: IC50
  IC50: 12 µM
[2]
  MNTC: 0.2 mM
[3]
  Selectivity Index: 17.2

## COc1cc(C(=O)Nc2nc3ccccc3[nH]2)ccc1S(N)(=O)=O
[1]; read-out: IC50
  IC50: 150 µM
[2]
  MNTC: 1 mM
[3]
  Selectivity Index: 6.59

## O=C(Sc1nc2ccccc2[nH]1)c1cccc(Cl)c1
[1]; read-out: IC50
  IC50: 160 µM
[2]
  MNTC: 1 mM
[3]
  Selectivity Index: 6.36

## COc1ccc(C(=O)Nc2nc3ccccc3[nH]2)cc1
[1]; read-out: IC50
  IC50: 100 µM
[2]
  MNTC: 1 mM
[3]
  Selectivity Index: 10.1

## O=C(Nc1nc2ccccc2[nH]1)c1cc(Cl)ccc1Cl
[1]; read-out: IC50
  IC50: 12 µM
[2]
  MNTC: 0.1 mM
[3]
  Selectivity Index: 8.33

## O=C(Nc1nc2ccccc2[nH]1)c1ccccc1
[1]; read-out: IC50
  IC50: 160 µM
[2]
  MNTC: 1 mM
[3]
  Selectivity Index: 6.17

## O=C(Nc1nc2ccccc2[nH]1)c1cc(Cl)cc(Cl)c1
[1]; read-out: IC50
  IC50: 6.4 µM
[2]
  MNTC: 0.8 mM
[3]
  Selectivity Index: 125

## O=C(Nc1nc2ccccc2[nH]1)c1ccc(Cl)c(Cl)c1
[1]; read-out: IC50
  IC50: 9.8 µM
[2]
  MNTC: 0.1 mM
[3]
  Selectivity Index: 10.2

## CN(C(=O)c1cccc(Cl)c1)c1nc2ccccc2[nH]1
[1]; read-out: IC50
  IC50: 210 µM
[2]
  MNTC: 1 mM
[3]
  Selectivity Index: 4.85

## O=C(Nc1nc2ccccc2[nH]1)c1ccccn1
[1]; bv-2
  IC50: ND(Insoluble)
[2]; bv-2
  MNCC: ND(Insoluble)

## CN(C)c1cccc(C(=O)Nc2nc3ccccc3[nH]2)c1
[1]; read-out: IC50
  IC50: 20 µM
[2]
  MNTC: 0.3 mM
[3]
  Selectivity Index: 14.7

## O=C(/C=C/c1ccncc1)Nc1nc2ccccc2[nH]1
[1]; read-out: IC50
  IC50: 22 µM
[2]
  MNTC: 1 mM
[3]
  Selectivity Index: 44.8

## O=C(Nc1nc2ccccc2[nH]1)c1ccc([N+](=O)[O-])cc1
[1]; read-out: IC50
  IC50: 33 µM
[2]
  MNTC: 0.3 mM
[3]
  Selectivity Index: 9.2

## O=C(Nc1nc2ccccc2[nH]1)c1ccccc1C(F)(F)F
[1]; read-out: IC50
  IC50: 88 µM
[2]
  MNTC: 1 mM
[3]
  Selectivity Index: 11.3

## COc1cccc(C(=O)Nc2nc3ccccc3[nH]2)c1
[1]; read-out: IC50
  IC50: 120 µM
[2]
  MNTC: 1 mM
[3]
  Selectivity Index: 8.06

## O=C(Nc1nc2ccccc2[nH]1)c1ccc(C(F)(F)F)cc1
[1]; read-out: IC50
  IC50: 59 µM
[2]
  MNTC: 1 mM
[3]
  Selectivity Index: 16.9

## Fc1cccc(/C=N/N=C/c2cccc(F)c2)c1
[2]
  MNTC: 0.5 mM

## O=C(Nc1nc2ccccc2[nH]1)c1cc(C(F)(F)F)ccc1C(F)(F)F
[1]; read-out: IC50
  IC50: 34 µM
[2]
  MNTC: 0.06 mM
[3]
  Selectivity Index: 1.74

## O=C(Nc1nc2ccccc2[nH]1)c1ccc(Cl)cc1
[1]; read-out: IC50
  IC50: 25 µM
[2]
  MNTC: 1 mM
[3]
  Selectivity Index: 40.4

## O=C(Nc1nc2ccccc2[nH]1)c1ccccc1Cl
[1]; read-out: IC50
  IC50: 110 µM
[2]
  MNTC: 0.3 mM
[3]
  Selectivity Index: 2.67

## O=C(Nc1nc2ccccc2[nH]1)c1cccc(Cl)c1
[1]; read-out: IC50
  IC50: 29 µM
[2]
  MNTC: 1 mM
[3]
  Selectivity Index: 34.6

## O=C(Nc1nc2ccccc2[nH]1)c1ccncc1
[2]
  MNTC: 1 mM

## O=C(Nc1nc2ccccc2[nH]1)c1ccc(F)cc1
[1]; read-out: IC50
  IC50: 15 µM
[2]
  MNTC: 1 mM
[3]
  Selectivity Index: 67.1

## O=C(Nc1nc2ccccc2[nH]1)c1cccc([N+](=O)[O-])c1
[1]; read-out: IC50
  IC50: 29 µM
[2]
  MNTC: 1 mM

## O=C(Nc1nc2ccccc2[nH]1)C1CCC1
[1]; read-out: IC50
  IC50: 15 µM
[2]
  MNTC: 0.06 mM
[3]
  Selectivity Index: 3.97

## O=C(Nc1nc2ccccc2[nH]1)C1CCCCC1
[1]; read-out: IC50
  IC50: 42 µM
[2]
  MNTC: 1 mM
[3]
  Selectivity Index: 24.1

## O=C(Nc1nc2ccccc2[nH]1)c1ccccc1F
[1]; read-out: IC50
  IC50: 36 µM
[2]
  MNTC: 1 mM
[3]
  Selectivity Index: 28
